ChEMBL document CHEMBL1142259, “Design and synthesis of novel potent and selective integrin alphanubeta3 antagonists--novel synthetic routes to isoquinolinone, benzoxazinone, and quinazolinone acetates” (Bioorg Med Chem Lett, 2008)

Tests used:
Integrin alpha-V/beta-3 = Integrin alpha-V/beta-3 (Homo sapiens, UniProt P05106+P06756); assay: Displacement of vitronectin from integrin alphavbeta3 receptor; format: protein-complex assay
In short: (§1)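 Ligand displacement from the isolated integrin receptor: vitronectin for αvβ3 and fibrinogen for αIIbβ3. IC50 reported as the mean of three experiments. Intra-assay variation <10%; inter-assay variation < factor 2.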

[1] = biological target: Integrin alpha-IIb/beta-3 (Homo sapiens, UniProt P05106+P08514); assay: Displacement of fibrinogen from integrin alpha2bbeta3 receptor; format: protein-complex assay; in short: as §1
Integrin alpha-IIb/beta-3, sequence (P05106 27-788 limits assumed): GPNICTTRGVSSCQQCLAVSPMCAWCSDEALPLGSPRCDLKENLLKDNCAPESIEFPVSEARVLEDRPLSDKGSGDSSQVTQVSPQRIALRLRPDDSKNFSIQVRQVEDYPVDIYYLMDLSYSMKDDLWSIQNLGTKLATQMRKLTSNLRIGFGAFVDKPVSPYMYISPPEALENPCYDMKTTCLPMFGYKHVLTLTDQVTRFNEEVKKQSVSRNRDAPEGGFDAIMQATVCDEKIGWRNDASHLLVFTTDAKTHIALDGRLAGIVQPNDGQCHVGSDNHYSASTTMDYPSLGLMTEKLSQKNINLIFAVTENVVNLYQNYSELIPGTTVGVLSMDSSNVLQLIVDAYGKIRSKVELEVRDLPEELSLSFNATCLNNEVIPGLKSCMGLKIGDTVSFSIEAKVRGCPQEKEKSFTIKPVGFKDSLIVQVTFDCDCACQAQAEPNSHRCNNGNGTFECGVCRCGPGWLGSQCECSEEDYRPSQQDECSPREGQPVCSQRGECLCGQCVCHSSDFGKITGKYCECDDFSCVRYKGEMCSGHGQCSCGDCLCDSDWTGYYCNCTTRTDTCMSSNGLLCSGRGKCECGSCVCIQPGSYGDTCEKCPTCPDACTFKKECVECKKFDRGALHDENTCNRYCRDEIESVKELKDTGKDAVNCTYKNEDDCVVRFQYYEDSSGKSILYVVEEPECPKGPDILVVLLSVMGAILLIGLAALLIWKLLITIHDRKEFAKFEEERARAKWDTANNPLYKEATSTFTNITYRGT
Integrin alpha-IIb/beta-3, sequence (P08514 32-887 limits assumed): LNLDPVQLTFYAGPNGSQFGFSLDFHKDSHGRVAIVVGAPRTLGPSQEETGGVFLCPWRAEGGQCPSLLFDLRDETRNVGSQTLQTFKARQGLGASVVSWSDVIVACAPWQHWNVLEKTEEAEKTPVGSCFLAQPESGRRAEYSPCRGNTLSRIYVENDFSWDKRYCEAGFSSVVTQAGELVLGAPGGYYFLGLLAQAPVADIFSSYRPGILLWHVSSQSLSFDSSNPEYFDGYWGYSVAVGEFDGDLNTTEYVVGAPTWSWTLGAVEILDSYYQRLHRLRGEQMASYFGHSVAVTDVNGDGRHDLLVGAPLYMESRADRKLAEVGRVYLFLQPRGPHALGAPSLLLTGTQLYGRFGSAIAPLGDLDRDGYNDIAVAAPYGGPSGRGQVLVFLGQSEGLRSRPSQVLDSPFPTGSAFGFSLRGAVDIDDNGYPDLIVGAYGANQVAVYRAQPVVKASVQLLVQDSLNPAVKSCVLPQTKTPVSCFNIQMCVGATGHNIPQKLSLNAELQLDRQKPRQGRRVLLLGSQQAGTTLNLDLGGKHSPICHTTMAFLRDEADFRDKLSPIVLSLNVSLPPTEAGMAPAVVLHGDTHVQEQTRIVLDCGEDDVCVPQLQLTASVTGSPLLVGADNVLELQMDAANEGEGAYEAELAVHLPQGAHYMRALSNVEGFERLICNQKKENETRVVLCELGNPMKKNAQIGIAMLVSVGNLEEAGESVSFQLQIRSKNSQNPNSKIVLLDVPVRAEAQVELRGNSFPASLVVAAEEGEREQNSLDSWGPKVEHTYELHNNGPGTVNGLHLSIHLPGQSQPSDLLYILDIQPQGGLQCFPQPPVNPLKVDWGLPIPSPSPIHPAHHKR
Integrin alpha-IIb/beta-3, sequence (P08514 891-1039 limits assumed): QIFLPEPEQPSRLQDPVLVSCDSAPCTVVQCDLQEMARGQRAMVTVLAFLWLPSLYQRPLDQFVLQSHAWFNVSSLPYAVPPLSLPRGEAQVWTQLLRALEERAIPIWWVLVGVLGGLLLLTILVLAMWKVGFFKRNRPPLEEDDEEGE

[2] = biological target: Integrin alpha-5/beta-1 (Homo sapiens) (UniProt P05556+P08648); assay: Inhibition of integrin alpha5beta1 receptor mediated cellular binding to fibronectin at 10 uM; format: protein-complex assay
[3] = Apparent permeability across human Caco-2 cells; format: ADME, cell-based
In short: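 Apparent permeability coefficient (Papp) measured in Caco-2 monolayers. n = 2, intra-assay variation <20%. Papp >2e-7 cm/s is classed as medium transport and >2e-6 cm/s as high transport.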

Integrin alpha-V/beta-3, sequence (P05106 27-788 limits assumed): as the sequence (P05106 27-788 limits assumed) above
Integrin alpha-V/beta-3, sequence (P06756 31-889 limits assumed): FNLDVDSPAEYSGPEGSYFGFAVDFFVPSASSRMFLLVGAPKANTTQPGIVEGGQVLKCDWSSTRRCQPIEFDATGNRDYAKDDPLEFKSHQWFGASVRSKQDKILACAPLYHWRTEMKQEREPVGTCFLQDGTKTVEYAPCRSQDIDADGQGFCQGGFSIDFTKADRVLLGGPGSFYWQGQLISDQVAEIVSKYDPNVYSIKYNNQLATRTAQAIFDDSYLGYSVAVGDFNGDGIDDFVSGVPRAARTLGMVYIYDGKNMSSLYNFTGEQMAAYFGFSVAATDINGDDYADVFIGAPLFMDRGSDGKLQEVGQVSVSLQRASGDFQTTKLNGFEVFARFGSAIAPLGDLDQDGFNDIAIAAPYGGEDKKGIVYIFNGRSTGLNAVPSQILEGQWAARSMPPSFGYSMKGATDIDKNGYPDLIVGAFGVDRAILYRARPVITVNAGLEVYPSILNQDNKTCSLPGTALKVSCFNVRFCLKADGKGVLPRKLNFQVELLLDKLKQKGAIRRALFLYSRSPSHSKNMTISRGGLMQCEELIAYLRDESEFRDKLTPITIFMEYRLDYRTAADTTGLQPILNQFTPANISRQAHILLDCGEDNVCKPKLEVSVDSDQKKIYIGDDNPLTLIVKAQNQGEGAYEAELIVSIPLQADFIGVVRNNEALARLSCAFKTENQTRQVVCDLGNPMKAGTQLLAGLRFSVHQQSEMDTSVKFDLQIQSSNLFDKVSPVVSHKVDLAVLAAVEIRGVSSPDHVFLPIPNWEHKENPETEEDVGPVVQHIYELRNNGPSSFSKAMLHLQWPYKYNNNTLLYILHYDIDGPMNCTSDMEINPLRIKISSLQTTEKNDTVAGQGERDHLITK
Integrin alpha-V/beta-3, sequence (P06756 891-1048 limits assumed): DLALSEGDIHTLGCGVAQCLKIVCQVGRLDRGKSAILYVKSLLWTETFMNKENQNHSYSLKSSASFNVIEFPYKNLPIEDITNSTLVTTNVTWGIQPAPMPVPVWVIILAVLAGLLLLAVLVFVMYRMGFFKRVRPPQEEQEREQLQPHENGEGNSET

Question: With `O=C(O)CCC1CC(=O)N(CC(=O)NCc2ccc(Nc3nc4ccccc4[nH]3)cc2)c2ccccc21` (centres undefined) as the compound, how does the IC50 (Integrin alpha-V/beta-3) read?
Answer: Its IC50 is 5000 nM.

Question: For `O=C(O)CCc1cc(=O)n(CC(=O)NCC2CCC(Nc3nc4ccccc4[nH]3)CC2)c2ccccc12` (trans isomer), which IC50 (Integrin alpha-V/beta-3) is on record?
Answer: The IC50 was 1000 nM.

Question: Which IC50 (Integrin alpha-V/beta-3) does the source give for `O=C(O)CC1OC(=O)N(CC(=O)NCc2ccc(Nc3nc4ccccc4[nH]3)cc2)c2ccccc21` (centres undefined) here?
Answer: Its IC50 is 4.2 nM.

Question: What about the IC50 [1] of the same compound?
Answer: The IC50 was > 10000 nM.

Question: And the inhibition [2]?
Answer: The inhibition was 8%.

Question: What about the Papp [3] of the same compound?
Answer: The Papp was 3.48 ×10⁻⁶ cm/s.

Question: With `O=C(O)CC1CC(=O)N(CC(=O)NCc2ccc(Nc3nc4ccccc4[nH]3)cc2)c2ccccc21` (centres undefined) as the compound, how does the IC50 (Integrin alpha-V/beta-3) read?
Answer: The IC50 was 50 nM.

Question: Which IC50 (Integrin alpha-V/beta-3) does the source give for `O=C(O)CCc1cc(=O)n(CC(=O)NCc2ccc(Nc3nc4ccccc4[nH]3)cc2)c2ccccc12` here?
Answer: The IC50 was 500 nM.

Question: With `O=C(O)CC1OC(=O)N(CC(=O)NCC2CCC(Nc3nc4ccccc4[nH]3)CC2)c2ccccc21` (centres undefined) as the compound, how does the IC50 (Integrin alpha-V/beta-3) read?
Answer: Its IC50 is 0.7 nM.

Question: What about the IC50 [1] of the same compound?
Answer: Its IC50 is > 10000 nM.

Question: And the inhibition [2]?
Answer: Its inhibition is 25%.

Question: And the Papp [3]?
Answer: The Papp was 3.23 ×10⁻⁶ cm/s.

Question: With `O=C(O)Cc1cc(=O)n(CC(=O)NCC2CCC(Nc3nc4ccccc4[nH]3)CC2)c2ccccc12` (centres undefined) as the compound, how does the IC50 (Integrin alpha-V/beta-3) read?
Answer: Its IC50 is 10 nM.

Question: Which IC50 (Integrin alpha-V/beta-3) does the source give for `O=C(O)CC1CN(CC(=O)NCC2CCC(Nc3nc4ccccc4[nH]3)CC2)C(=O)c2ccccc21` (trans isomer) here?
Answer: The IC50 was 10000 nM.

Question: With `O=C(O)CC1CN(CC(=O)NCc2ccc(Nc3nc4ccccc4[nH]3)cc2)C(=O)c2ccccc21` (centres undefined) as the compound, how does the IC50 (Integrin alpha-V/beta-3) read?
Answer: The IC50 was 10000 nM.

Question: Which IC50 (Integrin alpha-V/beta-3) does the source give for `O=C(O)CC1NC(=O)N(CC(=O)NCc2ccc(Nc3nc4ccccc4[nH]3)cc2)c2ccccc21` (centres undefined) here?
Answer: The IC50 was 37 nM.

Question: Which IC50 (Integrin alpha-V/beta-3) does the source give for `O=C(O)CC1CCC(=O)N(CC(=O)NCC2CCC(Nc3nc4ccccc4[nH]3)CC2)c2ccccc21` (centres undefined) here?
Answer: Its IC50 is 1.5 nM.

Question: With `O=C(O)Cc1cc(=O)n(CC(=O)NCc2ccc(Nc3nc4ccccc4[nH]3)cc2)c2ccccc12` as the compound, how does the IC50 (Integrin alpha-V/beta-3) read?
Answer: Its IC50 is 50 nM.

Question: For `O=C(O)CC1CC(=O)N(CC(=O)NCC2CCC(Nc3nc4ccccc4[nH]3)CC2)c2ccccc21` (trans isomer), which IC50 (Integrin alpha-V/beta-3) is on record?
Answer: Its IC50 is 7.4 nM.

Question: For `O=C(O)CC1NC(=O)N(CC(=O)NCC2CCC(Nc3nc4ccccc4[nH]3)CC2)c2ccccc21` (trans isomer), which IC50 (Integrin alpha-V/beta-3) is on record?
Answer: The IC50 was 13 nM.

Question: Which IC50 (Integrin alpha-V/beta-3) does the source give for `O=C(O)CC1CCN(CC(=O)NCc2ccc(Nc3nc4ccccc4[nH]3)cc2)C(=O)c2ccccc21` (centres undefined) here?
Answer: The IC50 was 122 nM.

Question: For `O=C(O)CC1CCN(CC(=O)NCC2CCC(Nc3nc4ccccc4[nH]3)CC2)C(=O)c2ccccc21` (centres undefined), which IC50 (Integrin alpha-V/beta-3) is on record?
Answer: Its IC50 is 11 nM.

Question: For `O=C(O)CCC1CC(=O)N(CC(=O)NCC2CCC(Nc3nc4ccccc4[nH]3)CC2)c2ccccc21` (centres undefined), which IC50 (Integrin alpha-V/beta-3) is on record?
Answer: Its IC50 is 27 nM.

Question: For `O=C(O)CC1CCC(=O)N(CC(=O)NCc2ccc(Nc3nc4ccccc4[nH]3)cc2)c2ccccc21` (centres undefined), which IC50 (Integrin alpha-V/beta-3) is on record?
Answer: Its IC50 is 4.4 nM.
